From ChEMBL document CHEMBL3272087, “Antifertility agents. 12. Structure-activity relationship of 3,4-diphenylchromenes and -chromans” (1976)
Calls of active or inactive are those of the source. The calls are words filed in the database; no cut-off is given here.

Legend:
Rattus norvegicus [1] = test: Antifertility activity in pregnant female albino rat assessed as implantation in both uterine horns on day 10 of pregnancy at 20 mg/kg/day, po for 5 days; type: functional, organism-based
In short: (§1)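 Mated rats of proven fertility; day 1 = sperm-positive vaginal smear. Compound macerated with gum acacia, given orally days 1-5, five animals per group; initial dose 20 mg/kg/day unless stated otherwise. Uterine horns examined on day 10; scored positive only when implantations totally absent in both horns.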

Rattus norvegicus [2] = test: Antifertility activity in po dosed pregnant female albino rat assessed as absence of implantation in both uterine horns on day 10 of pregnancy compound administered for 5 days; type: functional; in short: as §1
Rattus norvegicus [3] = test: Estrogenic activity in immature female rat assessed as mixture of leukocytes,epithelial cells and estrus smear with cornified cells at 10 mg/kg, po bid for 3 days; type: functional, organism-based; set-up: dose 10 mg/kg
In short: (§2)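 Immature female rats, 25-30 g. Vaginal smear scored as + (leucocytes with epithelial cells), ++ (proestrus, nucleated or nucleated plus cornified cells) or +++ (estrus, cornified cells only). Estrone used as standard.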

Rattus norvegicus [4] = test: Estrogenic activity in immature female rat assessed as uterine weight on day 4 at 10 mg/kg, po bid for 3 days (reference value: 13.6 +/- 0.8 mg); type: functional
Rattus norvegicus [5] = test: Estrogenic activity in immature female rat assessed as vaginal opening at 10 mg/kg, po bid for 3 days; type: functional, organism-based; set-up: dose 10 mg/kg
In short: (§3)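 Immature female rats, 25-30 g, scored for presence or absence of vaginal opening. Failure to induce opening was taken as complete absence of estrogenic activity.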

Rattus norvegicus [6] = test: Estrogenic activity in immature female rat assessed as diestrus smear with leukocytes and mixture of leukocytes,epithelial cells at 10 mg/kg, po bid for 3 days; type: functional, organism-based; set-up: dose 10 mg/kg; in short: as §2
Rattus norvegicus [7] = test: Estrogenic activity in immature female rat assessed as diestrus smear with leukocytes at 10 mg/kg, po bid for 3 days; type: functional, organism-based; set-up: dose 10 mg/kg; in short: as §2
Rattus norvegicus [8] = test: Estrogenic activity in immature female rat assessed as mixture of leukocytes and epithelial cells at 10 mg/kg, po bid for 3 days; type: functional, organism-based; set-up: dose 10 mg/kg; details: Epithelial cell; in short: as §2
Rattus norvegicus [9] = test: Estrogenic activity in immature female rat assessed as diestrus smear with leukocytes and proestrus smear with nucleated and cornified cells at 5 mg/kg, po bid for 3 days; type: functional, organism-based; set-up: dose 5 mg/kg; in short: as §2
Rattus norvegicus [10] = test: Estrogenic activity in immature female rat assessed as uterine weight on day 4 at 5 mg/kg, po bid for 3 days (reference value: 13.6 +/- 0.8 mg); type: functional
Rattus norvegicus [11] = test: Estrogenic activity in immature female rat assessed as vaginal opening at 5 mg/kg, po bid for 3 days; type: functional, organism-based; set-up: dose 5 mg/kg; in short: as §3
Rattus norvegicus [12] = test: Estrogenic activity in immature female rat assessed as mixture of leukocytes, epithelial cells and proestrus smear with nucleated and cornified cells at 10 mg/kg, po bid for 3 days; type: functional, organism-based; set-up: dose 10 mg/kg; details: Epithelial cell; in short: as §2

Structure (SMILES) | Activity (Rattus norvegicus [1]) | ED100 (Rattus norvegicus [2]) [mg/kg] | Activity (Rattus norvegicus [4]) [mg] | Activity (Rattus norvegicus [5]) | further results
Cc1ccc2c(c1)[C@@H](c1ccccc1)[C@@H](c1ccccc1)CO2 (relative stereo) | inactive | – | – | – | –
COc1ccc(C2=C(c3ccccc3)C(C)(C)Oc3cc(OCCN4CCCC4)ccc32)cc1.Cl | – | 10 | – | – | –
COc1ccc2c(c1)OC(C)(C)[C@@H](c1ccccc1)[C@@H]2c1ccc(OCCN2CCCC2)cc1 [LEVORMELOXIFENE] | – | 0.25 | 48.3 | Active | Activity (Rattus norvegicus [3]): Active
COc1ccc2c(c1)OC(C)(C)C(c1ccc(Cl)cc1)=C2c1ccc(O)cc1 | inactive | – | – | – | –
CCN(CC)CCOc1ccc(C2=C(c3ccccc3)C(C)(C)Oc3cc(OC)ccc32)cc1.Cl | – | 10 | 42 | Active | Activity (Rattus norvegicus [6]): Active
COc1ccc(C2=C(c3ccc(OC)cc3)C(C)(C)Oc3cc(OC)ccc32)cc1 | inactive | – | – | – | –
CCC1(CC)Oc2cc(OC)ccc2C(c2ccc(OCCN3CCCC3)cc2)=C1c1ccccc1.Cl | – | 10 | 35.4 | Active | Activity (Rattus norvegicus [7]): Active
COc1ccc2c(c1)OC[C@H](c1ccccc1)[C@H]2c1ccc(OCCN2CCCC2)cc1 (relative stereo) | – | 0.25 | 48.3 | Active | Activity (Rattus norvegicus [6]): Active
COc1ccc2c(c1)OC(C)(C)[C@@H](c1ccccc1)[C@H]2c1ccc(OCCN2CCCC2)cc1 | inactive | – | 20.5 | – | –
CCC1(CC)Oc2cc(OC)ccc2[C@@H](c2ccc(O)cc2)[C@H]1c1ccccc1 (relative stereo) | inactive | – | 14.6 | – | –
COc1ccc2c(c1)OC(C)(C)[C@H](c1ccccc1)[C@@H]2c1ccc(O)cc1 (relative stereo) | inactive | – | – | – | –
CCC1(CC)Oc2cc(OC)ccc2[C@@H](c2ccc(OCCN3CCCC3)cc2)[C@H]1c1ccccc1 | inactive | – | 16.5 | – | –
CC1(C)Oc2ccccc2C(c2ccc(OCCN3CCCC3)cc2)=C1c1ccccc1.Cl | – | 10 | – | – | –
CC1(C)Oc2ccccc2C(c2ccc(O)cc2)=C1c1ccccc1 | inactive | – | – | – | –
COc1ccc2c(c1)OC[C@H](c1ccccc1)[C@@H]2c1ccc(OCCN2CCCC2)cc1 (relative stereo) | – | 1 | 50.6 | Active | Activity (Rattus norvegicus [8]): Active; Activity (Rattus norvegicus [9]): Active; Activity (Rattus norvegicus [10]): 43.7 mg; Activity (Rattus norvegicus [11]): Active
COc1ccc2c(c1)OC(C)(C)C(c1ccccc1)=C2c1ccc(O)cc1 | inactive | – | 49.2 | Active | Activity (Rattus norvegicus [12]): Active
COc1ccc2c(c1)OCC(c1ccccc1)=C2c1ccc(OCCN2CCCC2)cc1 | – | 0.15 | 37.4 | Active | Activity (Rattus norvegicus [7]): Active
CCC1(CC)Oc2cc(OC)ccc2C(c2ccc(O)cc2)=C1c1ccccc1 | inactive | – | 39.2 | Active | Activity (Rattus norvegicus [7]): Active
Cc1ccc2c(c1)[C@H](c1ccccc1)[C@@H](c1ccccc1)CO2 (relative stereo) | inactive | – | – | – | –
COc1ccc2c(c1)OC(C)(C)C(c1ccccc1)=C2c1ccc(OCCN2CCCC2)cc1.Cl | – | 5 | – | – | –
CCC1(CC)Oc2cc(OC)ccc2[C@H](c2ccc(OCCN3CCCC3)cc2)[C@H]1c1ccccc1 | – | 5 | 46.6 | Active | Activity (Rattus norvegicus [3]): Active
COc1ccc(C2=C(c3ccccc3)C(C)(C)Oc3cc(O)ccc32)cc1 | inactive | – | – | – | –
COc1ccc2c(c1)OC(C)(C)C(c1ccc(Cl)cc1)=C2c1ccc(OCCN2CCCC2)cc1.Cl | – | 5 | – | – | –
COc1ccc2c(c1)OC(C)(C)[C@H](c1ccccc1)[C@H]2c1ccc(O)cc1 (relative stereo) | inactive | – | – | – | –
